FN deposition inh: fibronectin deposition inhibition; AH1F fibroblasts, Alexa488-fibronectin deposition fluorescence, overnight; inhibition, % at 12.6 µM; 350,000 tested, 0.086% active; AID 743247;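 active = mean inhibition across replicates of 30% or more, regardless of how many single replicates reach that level; inconclusive = mean under 30% yet at least half of replicates reach 30%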;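 also: positive control wells lacked labelled fibronectin entirely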
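Measured by – fluorescence 485/525 nm · System – AH1F fibroblast monolayer, labelled fibronectin deposition · Amount – 10000 cells per well · Buffer or medium – serum-reduced DMEM (2% serum) · Doses – single dose, pinned · Also added – fluorescent fibronectin at 24 nM final · Schedule – 1 h cell attachment, overnight exposure to compound and label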
SIRT5 block: blocks human SIRT5 desuccinylation of peptide; 330,000 tested, 1.1% active; Purified SirT5, succinyl-peptide AMC, trypsin-coupled fluorescence; inhibition, % at 15 µM; in the data active = inhibition above about 15%; inconclusive = no clear call, values can overlap the other calls
Target sequence (Q9NXA8 whole entry, looked up): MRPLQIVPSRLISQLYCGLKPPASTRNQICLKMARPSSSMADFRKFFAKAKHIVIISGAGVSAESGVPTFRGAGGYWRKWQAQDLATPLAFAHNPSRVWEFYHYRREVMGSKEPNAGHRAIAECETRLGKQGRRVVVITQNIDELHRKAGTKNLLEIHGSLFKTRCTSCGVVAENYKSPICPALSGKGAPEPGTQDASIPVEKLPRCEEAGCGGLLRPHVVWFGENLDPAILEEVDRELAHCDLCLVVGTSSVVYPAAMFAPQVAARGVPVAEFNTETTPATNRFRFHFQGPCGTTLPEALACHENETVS
Statin myotox sup: protects C2C12 myotubes from simvastatin toxicity | 330,000 tested, 0.78% active | ATP luminescence, 48 h; scaled: DMSO 0, geranylgeraniol control 100 | rescue of ATP level, % at 7.49 µM;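 active = mean ATP rescue above about 67%, or every replicate alone reaching that limit, limit read from the data, passing the limit was not always enough; inconclusive = no clear call, values can overlap the other calls; inactive = mean under the limit and some replicate under it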;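 also: myotubes were challenged with 10 µM simvastatin during compound exposure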
E-selectin induc: E-selectin induction on HUVECs; P16581; HUVEC E-selectin immunofluorescence imaging; normalized: neutral wells 0, TNF-alpha wells 100; activation, % at 7.58 µM; 260,000 tested, 0.37% active; AID 686992;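 active = mean E-selectin-positive cell signal at least 10% of the positive control, reached in at least 60% of replicates, without over 20% cell loss; inconclusive = no rule given, readout overlaps actives, possibly toxicity-flagged; inactive = the rest, including those meeting only one limit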
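Assay system: HUVEC, human umbilical vein endothelial cells / Amount: 3,000 HUVEC/well / Controls: TNF-alpha positive control, DMSO neutral control / Compound dosing: single concentration / Medium: EGM-2 over gelatin coat / Evaluation: percent E-selectin-positive cells / Signal: immunofluorescence imaging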
FGF22 binding: FGF22 (human) thermal shift binding. Q9HCT0. recombinant FGF22 thermal shift, SYPRO orange fluorescence; percent of sucrose octasulfate shift, DMSO zero. activity (Tm shift, normalised), % at 9.99 µM. 340,000 tested, 1.5% active. AID 651658;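 active = mean Tm shift, scaled 0 neutral to 100 positive control, at about 1.3% or above, every replicate too, limit read from the data; inconclusive = no clear call, values can overlap the other calls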
Target sequence (Q9HCT0 whole entry, looked up): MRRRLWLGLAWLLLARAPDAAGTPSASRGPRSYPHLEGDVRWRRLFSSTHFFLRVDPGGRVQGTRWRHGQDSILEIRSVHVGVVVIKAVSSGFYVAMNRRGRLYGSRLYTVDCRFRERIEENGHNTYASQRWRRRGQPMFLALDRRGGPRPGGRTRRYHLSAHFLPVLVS
Ecoli rRNA inh: inhibits bacterial ribosomal RNA function over humanized ribosomes | 350,000 tested, 1.6% active | AID 720706 | GFP signal change (wild-type ribosome), % (concentration not given with the values) | E. coli WT GFP vs humanized-ribosome RFP mutants, fluorescence, 24 h; active compounds read low; DMSO median 0, no signal -100;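 active = significant combined selectivity score with lowered wild-type GFP, culture density cut under 30%, mutant RFP and density less affected; inactive = any of these conditions unmet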
* hit, by the source's call; ? = inconclusive; nt = no result shown; ! = repeats disagree. Most compounds without a hit are left out; they make up all but 4% or so of the library.

SMILES	FN deposition inh	SIRT5 block	Statin myotox sup	E-selectin induc	FGF22 binding	Ecoli rRNA inh
CC(C)CCOc1ccc(C(=O)N2CCCC2C(=O)O)cc1 (centres undefined)	-1	17*	nt	nt	0	9
Cc1ccc(CN(C)C(=O)c2ccc(NS(=O)(=O)c3ccc4[nH]c(=O)[nH]c4c3)cc2)cc1	-14	3	2	nt	0	0
Cc1cccc(NC(=O)C2(c3ccccc3)CC2(Cl)Cl)c1 (centres undefined)	-4	nt	7	nt	nt	nt
COc1ccc(OC)c(-c2nnc3n2N=C(c2ccc(OC)c(OC)c2)CS3)c1	-17	3	-24	0	0	-19*
C[C@H](NC(=O)c1nc[nH]c1C(=O)NC[C@@H](C)O)c1ccccc1	3	nt	7	0	43*	21
CC(=O)N1CCCCN2[C@H](CO)[C@@H](c3ccc(-c4ccc(C)cc4)cc3)[C@H]2C1	nt	0	nt	0	0	6
CC1CCc2c(sc3ncn(CCO)c(=O)c23)C1 (centres undefined)	5	-5	8	6	42	5
C[C@H]1CN([C@@H](C)CO)C(=O)c2cccc(NC(=O)c3ccc(-c4nccs4)cc3)c2O[C@@H]1CN(C)S(=O)(=O)c1cn(C)cn1	-4	2	nt	0	0	1
Cc1noc(C)c1NC(=O)N(C)C[C@@H]1OCCCC[C@@H](C)Oc2ccc(NS(=O)(=O)c3ccccc3)cc2C(=O)N([C@H](C)CO)C[C@H]1C	-4	-1	nt	0	nt	-2
COc1ccc(NC(=O)N(C)C[C@H]2Oc3c(NC(=O)Nc4ccc5c(c4)OCO5)cccc3C(=O)N([C@@H](C)CO)C[C@H]2C)cc1	nt	-1	2	nt	0	-3
O=C1NCCN(Cc2ccc(Cl)c(F)c2)C1CC(=O)N1CCCO1 (centres undefined)	-3	-2	nt	nt	43*	nt
C[C@@H]1CCCCO[C@@H](CN(C)Cc2ccccc2)[C@@H](C)CN([C@@H](C)CO)C(=O)c2cc(NC(=O)CCCN(C)C)ccc2O1	-14	-4	-17	0	nt	2
C[C@@H]1CN([C@H](C)CO)C(=O)c2cc(NC(=O)Nc3ccc(C(F)(F)F)cc3)ccc2O[C@@H]1CN(C)S(=O)(=O)c1ccc(F)cc1	nt	7	-66	1	1	4
O=C(c1ccc(S(=O)(=O)N2CCCCC2)cc1)N1CCN(c2ccccc2F)CC1	-8	nt	nt	nt	nt	nt
CCOC(=O)c1c(-c2cccc([N+](=O)[O-])c2)csc1N	5	-21	-7	nt	0	-5
COc1cc2c(c(O)c1OC)C(=O)C(OC)CCC2 (centres undefined)	nt	nt	89*	nt	nt	nt
O=C(Nc1cccc(Br)c1)c1ccc(CSc2ccccc2)cc1	18	24*	nt	-1	0	7
CC(=O)C1=C(C)Nc2ncnn2C1c1ccccc1OCc1ccccc1 (centres undefined)	nt	nt	114*	nt	nt	nt
COc1ccc(-c2cc(C(=O)Oc3ccc([N+](=O)[O-])cc3)c3ccccc3n2)cc1	0	nt	6	nt	nt	nt
O=C(N[C@@H]1CC[C@@H](CCNC(=O)C2CCCC2)O[C@@H]1CO)c1ccncc1	nt	-5	0	0	0	0
COc1ccc(-c2nc3ccc(C)cn3c2CC2CCCCC2)cc1OC	-6	-1	-2	0	0	-29*
COc1ccc(S(=O)(=O)N(C)C[C@H]2OCCCC[C@H](C)Oc3ccc(NS(=O)(=O)c4ccc(C)cc4)cc3C(=O)N([C@H](C)CO)C[C@H]2C)cc1	nt	29*	9	2	0	0
O=c1[nH]c2c(cnn2-c2ccc(Cl)cc2)c(=O)n1-c1cccc(Cl)c1	6	-2	nt	0	-1	-35*
C[C@@H]1CCCCO[C@@H](CN(C)C(=O)Nc2cccc3ccccc23)[C@@H](C)CN([C@@H](C)CO)C(=O)c2cc(NC(=O)Nc3cccc4ccccc34)ccc2O1	-17	8	nt	0	0	7
COCC(C)n1c(C)cc(C(=O)COC(=O)c2oc3ccccc3c2C)c1C (centres undefined)	nt	nt	73*	nt	nt	nt
SMILES	FN deposition inh	SIRT5 block	Statin myotox sup	E-selectin induc	FGF22 binding	Ecoli rRNA inh
CCc1ccc(C(=O)COC(=O)[C@@H](NC(N)=O)[C@@H](C)CC)cc1	-1	-4	nt	-1	43*	-17
COc1ccccc1Cc1c(-c2ccc(OC)c(OC)c2)nc2ccc(Br)cn12	nt	-1	-57	nt	0	-4
O=C(NCC1CCCO1)c1ccc(Cl)c(F)c1F (centres undefined)	nt	nt	84*	nt	nt	nt
C[C@@H]1CN([C@H](C)CO)C(=O)Cc2cc(NC(=O)Nc3cccc4ccccc34)ccc2O[C@@H]1CN(C)S(=O)(=O)c1cccs1	nt	nt	75*	4	0	1
Cc1cc2cc(C)c3nnc(SCC(=O)N4CCN(C(=O)c5ccco5)CC4)n3c2cc1C	nt	-1	nt	nt	0	0
Cc1ccccc1-c1ccc([C@@H]2[C@@H](CO)N3CCCCN(S(=O)(=O)c4ccc(F)cc4)C[C@@H]23)cc1	nt	-2	26	-1	0	2
C[C@@H]1CCCCO[C@@H](CN(C)S(=O)(=O)c2ccccc2)[C@@H](C)CN([C@H](C)CO)C(=O)c2cc(NC(=O)CCC(F)(F)F)ccc2O1	nt	-1	nt	0	15*	1
COc1cc(C)c(C(=O)Oc2cc(C)c(C(=O)O)c(O)c2C)c(O)c1C	nt	8	21	nt	1.6*	-33
COc1ccc(C(=O)Nc2cccc(/C=C(\CCC(=O)O)c3nc4ccccc4s3)c2)cc1	-21	1	-10	4	0	-19
Cc1noc(C)c1NC(=O)Nc1ccc2c(c1)C(=O)N([C@@H](C)CO)C[C@@H](C)[C@@H](CN(C)S(=O)(=O)c1c(C)noc1C)O2	-9	-9	nt	-4	0	3
Cc1ccn2cc(-c3cccc(S(=O)(=O)N4CCCC4)c3)nc2c1	-4	2	-42	nt	0	-25*
c1ccc2c(CN3CCOCC3)csc2c1	3	1	nt	nt	0	16
COc1ccc(C(=O)NC(=S)Nc2ccc(CN3CCCCC3)cc2)cc1Cl	-1	3	nt	0	1	-20*
CCOCCCNC(=S)NC1CC2CCC(C1)N2Cc1ccccc1 (centres undefined)	1	-1	nt	-1	43	23

From PubChem
